“Also recorded” adds a separate entry of the source. Like-named read-outs stand apart in the source and are kept apart here.
Legend:
[1] = target: T1, human CMBL (Homo sapiens, UniProt Q96DG6); assay: Ulifloxacin formation from prulifloxacin by recombinant CMBL; format: in vitro ADME; settings: HEPES pH 7.4, 37 °C, CMBL-transfected mammalian cell lysate
T1 sequence (Q96DG6 1-245): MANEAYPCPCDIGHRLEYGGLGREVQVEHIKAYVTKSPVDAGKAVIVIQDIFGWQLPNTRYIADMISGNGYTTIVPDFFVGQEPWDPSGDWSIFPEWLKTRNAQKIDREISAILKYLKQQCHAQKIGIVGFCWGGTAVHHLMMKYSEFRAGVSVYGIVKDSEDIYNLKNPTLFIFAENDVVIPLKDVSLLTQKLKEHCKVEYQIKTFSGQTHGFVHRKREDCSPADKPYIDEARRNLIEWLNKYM

[2] = system: human plasma PON1; settings: cited from earlier work
[3] = target: T1, human CMBL; assay: Hydrolysis of typical esterase substrates by recombinant CMBL; format: biochemical; settings: substrate 1 mM, CMBL-transfected cell lysate 0.05 mg protein/ml
[4] = system: OM-hydrolyzing activity in human liver cytosol; format: biochemical
[5] = system: OM-hydrolyzing activity in human intestinal cytosol; format: biochemical
[6] = target: T1, human CMBL; format: biochemical
[7] = system: OM-hydrolyzing activity in human plasma; assay: Effect of esterase inhibitors on OM-hydrolyzing activity in human plasma; format: biochemical; settings: OM 250 μM, 5 min
Outline: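 Human plasma, diluted to 2.5 mg protein/ml, incubated 5 min with OM substrate (250 μM) plus one esterase inhibitor: BNPP, DFP, PCMB, eserine or PMSF at 1000 μM, or EDTA at 500 μM. Olmesartan formed was quantified by reversed-phase C18 HPLC with UV at 254 nm. Activity was expressed as formation rate. Means of duplicate determinations.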

[8] = target: T1, human CMBL; assay: Hydrolysis of medoxomil prodrugs by recombinant CMBL; format: in vitro ADME; settings: CMBL-transfected mammalian cell lysate, pH 7.4, 37 °C
[9] = system: plasma albumin; settings: cited from earlier work
[10] = OM hydrolysis in human liver cytosol, kinetic analysis; format: in vitro ADME
Outline: (§1)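 Commercial human liver or intestinal subcellular fractions were incubated in 10 mM potassium phosphate (pH 7.4) at 37 °C with OM at 7.81–1000 μM. Protein was 0.05 mg/ml for liver and intestinal cytosols, 0.5 mg/ml for liver microsomes and 0.25 mg/ml for intestinal microsomes. Olmesartan was measured by C18 HPLC-UV at 254 nm, net of buffer-control hydrolysis. Km and Vmax came from nonlinear least-squares Michaelis–Menten fits of triplicates.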

[11] = Prodrug in portal or circulating blood of rats; format: in vivo; settings: data not shown
[12] = OM hydrolysis in human liver microsomes, kinetic analysis; format: in vitro ADME
Outline: as §1

[13] = OM hydrolysis in human intestinal cytosol, kinetic analysis; format: in vitro ADME
Outline: as §1

[14] = OM hydrolysis in human intestinal microsomes, kinetic analysis; format: in vitro ADME
Outline: as §1

## Cc1oc(=O)oc1CN1CCN(c2cc3c(cc2F)c(=O)c(C(=O)O)c2n3C(C)S2)CC1 (centres unmarked) [prulifloxacin]
[1]
  Enzymatic hydrolysis by recombinant human CMBL: not enzymatically hydrolyzed; also recorded: not hydrolyzed at all
[2]
  Hydrolysis by PON1: hydrolyze

## CC(=O)Oc1ccc([N+](=O)[O-])cc1 [p-nitrophenyl acetate]
[3]
  Hydrolysis by recombinant CMBL: does not hydrolyze

## O=S(=O)(F)Cc1ccccc1 [PMSF, Phenylmethylsulfonyl fluoride]
[4]
  Inhibition of OM-hydrolyzing activity: not inhibited
[5]
  Inhibition of OM-hydrolyzing activity: not inhibited
[6]
  Inhibition of OM-hydrolyzing activity: no inhibition

## O=C(O)c1cc[c]([Hg][Cl])cc1 [PCMB, p-chloromercuribenzoate]
[7]; inhibitor 1000 μM
  Inhibition of OM-hydrolyzing activity: almost completely inhibited
[4]
  Inhibition of OM-hydrolyzing activity: strongly inhibited
[5]
  Inhibition of OM-hydrolyzing activity: strongly inhibited
[6]
  Inhibition of OM-hydrolyzing activity: almost completely inhibited

## Cc1oc(=O)oc1COC(=O)[C@@H]1N2C(=O)[C@@H](NC(=O)[C@H](N)c3ccccc3)[C@H]2SC1(C)C [Lenampicillin]
[8]
  Hydrolysis by recombinant CMBL: readily hydrolyzed

## O=[N+]([O-])c1ccc(OP(=O)(O)Oc2ccc([N+](=O)[O-])cc2)cc1 [BNPP, Bis-p-nitrophenylphosphate]
[4]
  Inhibition of OM-hydrolyzing activity: partially inhibited
[5]
  Inhibition of OM-hydrolyzing activity: partially inhibited
[6]
  Inhibition of OM-hydrolyzing activity: ~50%

## O=C(O)CN(CCN(CC(=O)O)CC(=O)O)CC(=O)O [EDTA]
[7]; inhibitor 500 μM
  Inhibition of OM-hydrolyzing activity: almost completely inhibited
[4]
  Inhibition of OM-hydrolyzing activity: not inhibited
[5]
  Inhibition of OM-hydrolyzing activity: not inhibited
[6]
  Inhibition of OM-hydrolyzing activity: no inhibition

## CNC(=O)Oc1ccc2c(c1)[C@]1(C)CCN(C)[C@@H]1N2C [eserine]
[4]
  Inhibition of OM-hydrolyzing activity: not inhibited
[5]
  Inhibition of OM-hydrolyzing activity: not inhibited
[6]
  Inhibition of OM-hydrolyzing activity: no inhibition

## Cc1oc(=O)oc1COC(=O)C1=C([C@H]2CCCO2)S[C@@H]2[C@@H]([C@@H](C)O)C(=O)N12 [Faropenem medoxomil]
[8]
  Hydrolysis by recombinant CMBL: readily hydrolyzed

## CC(=O)SCC[N+](C)(C)C.[I-] [acetylthiocholine iodide]
[3]
  Hydrolysis by recombinant CMBL: does not hydrolyze

## CCCc1nc(C(C)(C)O)c(C(=O)OCc2oc(=O)oc2C)n1Cc1ccc(-c2ccccc2-c2nnn[nH]2)cc1 [Olmesartan medoxomil]
[9]
  Hydrolysis by plasma albumin: capable of hydrolyzing
[10]; Liver cytosol, mean ± S.E.
  Vmax: 19.7 ± 0.8 nmol/min/mg protein
[10]; human, liver cytosol, pH 7.4
  Km: 160 ± 19 µM
[2]; listed as OM
  Hydrolysis by PON1: capable of hydrolyzing; also recorded: hydrolyze
[11]
  Prodrug detected in portal or circulating blood: no prodrug was detected
[12]; Liver microsomes, mean ± S.E.
  Vmax: 15.0 ± 0.3 nmol/min/mg protein
[12]; human, liver microsomes, pH 7.4
  Km: 481 ± 23 µM
[13]; Intestinal cytosol, mean ± S.E.
  Vmax: 45.1 ± 2.0 nmol/min/mg protein
[13]; human, intestinal cytosol, pH 7.4
  Km: 193 ± 24 µM
[14]; Intestinal microsomes, mean ± S.E.
  Vmax: 6.76 ± 0.11 nmol/min/mg protein
[14]; human, intestinal microsomes, pH 7.4
  Km: 236 ± 10 µM

## CC(=O)Oc1ccccc1 [phenyl acetate]
[3]
  Hydrolysis by recombinant CMBL: does not hydrolyze

— publication PMC2852926 (The Journal of Biological Chemistry, 2010)
